Experiments:
[1] = Tmax in C57BL/6 mouse blood at 200 mg/kg, po measured from 5 mins to 24 hrs by HPLC analysis; type: ADME, organism-based
Method in brief: (§1)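 Male C57BL/6 mice, single oral dose of prodrug at 100 or 200 mg/kg; blood and liver levels of the parent compound measured over time; N=3; Tmax taken from the concentration–time profiles.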

[2] = Oral bioavailability in C57BL/6 mouse liver at 100 mg/kg measured from 5 mins to 24 hrs by HPLC analysis; type: ADME, organism-based
Method in brief: (§2)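 Male C57BL/6 mice, n=3. Dosing 20 mg/kg i.v. or 100 mg/kg p.o. of parent; prodrug p.o. at 100 or 200 mg/kg. The parent compound was measured in blood/plasma and in liver from 5 min onward. Readouts were Cmax, Tmax, t1/2, CL, AUC and oral bioavailability.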

[3] = Tmax in C57BL/6 mouse liver at 100 mg/kg, po measured from 5 mins to 24 hrs by HPLC analysis; type: ADME, organism-based; method in brief: as §1
[4] = Solubility in pH 5.8 phosphate buffer at 1 mg at 25 degC by HPLC analysis; type: physicochemical
Method in brief: (§3)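 Solubility determined in water or 0.067 M phosphate buffer at pH 5.8, 6.8 and 7.4. Values are reported in mg/mL; ND means below the detection limit.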

[5] = Cmax in C57BL/6 mouse blood at 200 mg/kg, po measured from 5 mins to 24 hrs by HPLC analysis; type: ADME, organism-based; set-up: dose 200 mg/kg, route oral; method in brief: as §2
[6] = AUC in C57BL/6 mouse liver at 100 mg/kg, po measured from 5 mins to 24 hrs by HPLC analysis; type: ADME, organism-based; set-up: time 0.083-24 hr, dose 100 mg/kg, route oral; details: in vivo; method in brief: as §2
[7] = Half life in mouse plasma by HPLC analysis; details: in vitro
[8] = Cmax in C57BL/6 mouse liver at 100 mg/kg, po measured from 5 mins to 24 hrs by HPLC analysis; type: ADME, organism-based; set-up: dose 100 mg/kg, route oral; details: in vivo; method in brief: as §2
[9] = Tmax in C57BL/6 mouse liver at 200 mg/kg, po measured from 5 mins to 24 hrs by HPLC analysis; type: ADME, organism-based; method in brief: as §1
[10] = Oral bioavailability in C57BL/6 mouse liver at 200 mg/kg measured from 5 mins to 24 hrs by HPLC analysis; type: ADME, organism-based; method in brief: as §2
[11] = Solubility in pH 7.4 phosphate buffer at 1 mg at 25 degC by HPLC analysis; type: physicochemical; method in brief: as §3
[12] = AUC in C57BL/6 mouse liver at 200 mg/kg, po measured from 5 mins to 24 hrs by HPLC analysis; type: ADME, organism-based; set-up: time upper 24 hr, dose 200 mg/kg, time lower 0.083 hr, route oral; details: in vivo; method in brief: as §2
[13] = Tmax in C57BL/6 mouse blood at 100 mg/kg, po measured from 5 mins to 24 hrs by HPLC analysis; type: ADME, organism-based; method in brief: as §1
[14] = Drug level in C57BL/6 mouse liver at 100 mg/kg, po measured after 5 mins by HPLC analysis; type: ADME, organism-based; details: in vivo
[15] = AUC in C57BL/6 mouse plasma at 100 mg/kg, po measured from 5 mins to 24 hrs by HPLC analysis; type: ADME, organism-based; set-up: time upper 24 hr, dose 100 mg/kg, time lower 0.083 hr, route oral; method in brief: as §2
[16] = AUC in C57BL/6 mouse plasma at 200 mg/kg, po measured from 5 mins to 24 hrs by HPLC analysis; type: ADME, organism-based; set-up: time 0.083-24 hr, dose 200 mg/kg, route oral; method in brief: as §2
[17] = Cmax in C57BL/6 mouse blood at 100 mg/kg, po measured from 5 mins to 24 hrs by HPLC analysis; type: ADME, organism-based; set-up: dose 100 mg/kg, route oral; method in brief: as §2
[18] = Solubility in water at 1 mg at 25 degC by HPLC analysis; type: physicochemical; method in brief: as §3
[19] = Solubility in pH 6.8 phosphate buffer at 1 mg at 25 degC by HPLC analysis; type: physicochemical; details: phosphate buffer, read-out: solubility; method in brief: as §3
[20] = Cmax in C57BL/6 mouse liver at 200 mg/kg, po measured from 5 mins to 24 hrs by HPLC analysis; type: ADME, organism-based; set-up: dose 200 mg/kg, route oral; details: in vivo; method in brief: as §2
[21] = Stability in pH 7.4 buffer assessed as compound remaining level after 3 hrs at 37 degC by HPLC analysis; type: physicochemical; details: read-out: Stability
Method in brief: (§4)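 Prodrug incubated in buffer (0.1 M HCl, pH 5.8, 6.8 or 7.4) at 37 °C; percent of compound remaining determined by HPLC; remaining percentage reported after 3 h, stability meaning no hydrolysis after 2 h.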

[22] = Stability in pH 5.8 buffer assessed as compound remaining level at 37 degC by HPLC analysis; type: physicochemical; method in brief: as §4
[23] = Half life in mouse plasma by HPLC analysis; type: ADME, cell-free
Method in brief: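 Prodrug incubated in plasma at 37 °C, with percent remaining determined by HPLC to derive half-life.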

[24] = Stability in pH 6.8 buffer assessed as compound remaining level at 37 degC by HPLC analysis; type: physicochemical; method in brief: as §4

Cc1cc(Nc2nn(C3CC3)c3cnc(S(=O)(=O)N4CCC(OC(=O)CN(C)C)CC4)cc23)ccc1F.O=C(O)CC(O)(CC(=O)O)C(=O)O
Tmax [1]: 1 h | bioavailability [2]: 87.6% | Tmax [3]: 2 h | solubility [4]: 7600 µg/mL | Cmax [5]: 8.84 µM | AUC [6]: 306 nmol·h/g | half-life [7]: 0.783 h | Cmax [8]: 40 nmol/g | Tmax [9]: 4 h | bioavailability [10]: 132% | solubility [11]: 31 µg/mL | AUC [12]: 482 nmol·h/g | Tmax [13]: 1 h | Drug uptake [14]: > 10 nmol/g | AUC [15]: 7010 ng·h/mL | AUC [16]: 21100 ng·h/mL | Cmax [17]: 3.73 µM | solubility [18]: 8130 µg/mL | solubility [19]: 6650 µg/mL | Cmax [20]: 59 nmol/g

Cc1cc(Nc2nn(C3CC3)c3cnc(S(=O)(=O)N4CCC(OC(=O)[C@H](C)N)CC4)cc23)ccc1F.O=C(O)C(F)(F)F
remaining at 3 h [21]: 55.6% | Stability [22]: 85.7% | half-life [23]: 0.52 h | Stability [24]: 80.2%
